# UBC13 inh – inhibitors of human UBC13 polyubiquitin chain formation; P61088; TR-FRET; inhibition, % at 20 µM; actives 0.47% (n = 330,000); AID 485273; in the data active means inhibition above about 45%, passing the limit was not always enough
# Target sequence (P61088 whole entry, looked up): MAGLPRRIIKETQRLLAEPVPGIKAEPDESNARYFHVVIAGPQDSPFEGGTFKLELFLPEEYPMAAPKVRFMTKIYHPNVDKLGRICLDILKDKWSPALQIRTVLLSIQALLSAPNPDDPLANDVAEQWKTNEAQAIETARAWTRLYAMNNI
# SR-BI uptake up – enhances SR-BI lipid uptake from DiI-HDL; CHO ldlA[mSR-BI] cells, DiI-HDL uptake fluorescence, 3 h; 100 = double the neutral-control signal; activation, % at 12.5 µM; actives 0.096% (n = 320,000); AID 504775;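 active means mean replicate activation of at least 60% and every replicate at or above 60%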;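 further: 0% = median plate neutral-control signal and 100% = twice that signal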
#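 Material: SR-BI-overexpressing, LDLR-lacking CHO cells; schedule: compound exposure 3 h, 37 °C; reagent: DiI-labelled HDL at 10 µg/mL final; technique: bottom-read fluorescence, 550/595 nm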
# Neddyl block – blocks human cullin neddylation; TR-FRET cullin neddylation, biochemical; P61081+Q13564; inhibition, % at 25 µM; actives 0.58% (n = 360,000); in the data active means inhibition above about 36%
# SR-BI HDL uptake – inhibitors of mouse SR-BI mediated HDL lipid uptake. Q61009. ldlA[mSR-BI] CHO cells, DiI-HDL uptake fluorescence, 3 h. inhibition, % at 12.5 µM. actives 0.96% (n = 320,000). AID 488896;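 active means mean replicate inhibition of at least 70% and a set share of replicates each scoring 70 or more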;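 further: 0% = median of neutral control wells and 100% = median of positive control wells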
# Target sequence (Q61009 whole entry, looked up): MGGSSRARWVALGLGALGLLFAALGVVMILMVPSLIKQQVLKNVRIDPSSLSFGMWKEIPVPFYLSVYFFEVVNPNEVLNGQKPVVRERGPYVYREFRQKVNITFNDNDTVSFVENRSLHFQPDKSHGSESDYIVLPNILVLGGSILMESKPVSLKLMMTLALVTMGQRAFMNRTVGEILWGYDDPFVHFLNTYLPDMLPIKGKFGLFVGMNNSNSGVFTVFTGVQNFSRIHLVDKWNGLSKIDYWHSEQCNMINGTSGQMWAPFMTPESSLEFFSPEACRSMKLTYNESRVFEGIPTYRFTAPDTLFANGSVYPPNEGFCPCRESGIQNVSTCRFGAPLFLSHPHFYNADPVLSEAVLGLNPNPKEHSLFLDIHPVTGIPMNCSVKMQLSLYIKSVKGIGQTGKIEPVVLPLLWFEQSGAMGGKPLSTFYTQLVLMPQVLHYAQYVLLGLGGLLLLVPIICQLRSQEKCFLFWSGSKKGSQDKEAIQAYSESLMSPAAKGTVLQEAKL
# Neddyl inh conf – confirmation of human cullin neddylation inhibitors; actives 13% (n = 1,800); TR-FRET cullin neddylation biochemical assay; calls only at 25 µM; AID 652217; shares compounds with Neddyl block; in the data active means inhibition above about 40%;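 further: neddylation substrate is the cullin 1 ring ligase complex with SKP2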
# The depositor's hits bear a star; i = inactive; . = not tested or not shown; + = active, no number. Most compounds without a hit are left out; they make up all but 1.9% or so of the library.
SMILES,UBC13 inh,SR-BI uptake up,Neddyl block,SR-BI HDL uptake,Neddyl inh conf
O=C(N/N=C/c1ccc(Cl)cc1Cl)c1cccc(N2CCCC2=O)c1,-9.8,-84.8,-7.5,84.8*,.
Cc1c(C(=O)NCc2ccc(F)cc2)sc(=O)n1Cc1ccccc1F,.,.,6.7,.,.
CC(=O)Nc1ccc(S(=O)(=O)N2CCN(c3cc(C(F)(F)F)ccn3)CC2)cc1,5.8,14.0,85.1*,-14.0,i
CC(=O)c1c(C)[nH]c(C(=O)OCc2cccc(Cl)c2)c1C,7.7,-71.0,-2.9,71.0*,.
Cc1ccc(C(=O)N/C(=C/c2ccc(-c3cccc([N+](=O)[O-])c3)o2)C(=O)NC(C)(C)C)cc1,-5.8,-52.1,-12.2,52.1,.
COc1cccc(C(C(=O)NC2CCCC2)N2CCN(c3cc(C)nc4ccccc34)CC2)c1OC (stereo not given),.,.,-12.0,.,.
O=C1Nc2ccc(S(=O)(=O)N3CCCC3)c3cccc1c23,-4.1,-1.2,40.1*,1.2,i
COC(=O)c1cc(=O)nc2sc(-c3cccs3)nn12,33.5,16.4,48.9*,-16.4,i
C/C(=N/NC(=O)CNC(=O)c1ccccn1)c1ccc([N+](=O)[O-])cc1,2.0,-80.2,-39.9,80.2*,.
CC(=O)Nc1cccc2c1C(=O)NC2=O,13.9,8.0,46.4*,-8.0,+
CC(NC(=O)c1cccc(N(C)C)c1)c1ccc(-n2ccnc2)cc1 (stereo not given),-0.7,-6.5,41.1*,6.5,i
COc1ccc(OC)c(Nc2nc(-c3sc(C)nc3C)cs2)c1,19.6,-63.6,-16.5,63.6,.
CCN(CC)C(=O)c1cccc(-c2csc(C(O)c3cccc(OC)c3)n2)c1 (stereo not given),.,.,-22.5,.,.
CCOc1cccc2sc(N(CCCN(C)C)C(=O)c3ccc(S(=O)(=O)N(C)c4ccccc4)cc3)nc12,37.6,8.7,-0.2,-8.7,.
O=C(Nc1ccc2c(c1)C(=O)NC2=O)c1ccc(S(=O)(=O)N2CCCC2)cc1,12.9,-7.4,36.9*,7.4,i
COc1ccc(/C=N\NC(=O)c2ccc(-c3ccccc3)cc2)cc1COC(C)=O,-16.0,-59.3,46.5*,59.3,i
O=C(c1ccco1)N1N=C(c2cccs2)CC1c1ccc(F)cc1 (stereo not given),8.2,2.7,45.8*,-2.7,i
O=C1CCC(C(=O)OCC(=O)N2N=C3/C(=C\c4ccccc4)CCCC3C2c2ccccc2)N1 (stereo not given),.,2.8,17.6,-2.8,.
COc1cc2c(c(NC(C)=O)c1)N(C(C)=O)CCC2,.,8.7,2.2,-8.6,.
O=C(NC1CCCCC1)c1cnn2c(C(F)(F)F)cc(-c3ccco3)nc12,8.2,-14.5,42.5*,14.5,+
CN(C)C(=O)CCC(=O)N1CCCC(C(=O)c2ccc3c4c(cccc24)CC3)C1 (stereo not given),23.8,-14.8,40.7*,14.8,i
COC(=O)/C(=N/Nc1ccccc1OC)N1CCCc2ccccc21,-4.6,0.3,15.6,-0.3,.
COc1cc2nc(N(CCCN(C)C)C(=O)c3ccc(S(=O)(=O)N4CCc5ccccc54)cc3)sc2cc1OC,39.5,-13.6,-0.3,13.6,.
COc1cccc(/C=N/c2oc(-c3ccccc3)cc2C#N)c1O,-3.9,-2.1,45.7*,2.1,i
CCCC(=O)Nc1nnc(S(=O)(=O)N(CC)c2ccccc2)s1,2.1,-24.9,-5.7,24.9,.
SMILES,UBC13 inh,SR-BI uptake up,Neddyl block,SR-BI HDL uptake,Neddyl inh conf
CCCn1cnc2c(c1=O)c1nc3ccccc3nc1n2CCc1ccccc1,9.9,-35.9,44.3*,35.9,i
CCOC(=O)C1=C(C)NC(C)=C(C(=O)OCC)C1C(=O)OCC(=O)NC1CCCCC1,3.3,29.4,39.3*,-29.4,i
COCC1CCN(C(=O)c2cc(COc3cccc4cnccc34)on2)CC1,7.7,18.1,55.3*,-18.1,.
CN(CC(=O)Nc1ccccc1Cl)C(=O)CSc1nnc(-c2ccco2)n1C,-4.6,3.2,-25.8,-3.2,.
COCC1CCN(C(=O)c2cc(COc3ccc(F)cc3Cl)on2)C1 (stereo not given),.,.,2.5,.,.
COc1ccc(N2CCN(c3oc(COc4ccc(Cl)cc4Cl)nc3C#N)CC2)cc1,-8.6,1.5,3.0,-1.5,.
CN(C)C(=O)CCc1ccc2c3c([nH]c2c1)[C@]1(C)[C@@H](C(=O)N2CCOCC2)C[C@H](CC(=O)NCCN2CCOCC2)C(=O)N1CC3,.,-4.5,-0.5,4.5,.
CCC(=O)N1CCN(c2ccc(NC(=S)NC(=O)c3cccc([N+](=O)[O-])c3)cc2)CC1,1.9,.,-41.4,53.0,.
O=c1[nH]c2ccccc2nc1-c1ccccc1,31.8,6.3,50.3*,-6.3,+
COc1ccc(Cc2nnc(NC(=O)c3ccc(OC)c(OC)c3)s2)cc1,0.4,-11.6,-70.9,11.6,.
OCCNc1nc(Nc2ccccc2Cl)nc(N2CCCC2)n1,9.1,-24.8,-12.3,24.8,.
COc1ccc(NC(=O)c2oc3ccccc3c2NC(=O)c2ccc3c(c2)OCO3)cc1,-4.7,-43.4,41.9*,43.4,i
CCC(=O)N1CCN(c2ccc(Cl)cc2NC(=O)c2ccc([N+](=O)[O-])o2)CC1,-2.0,-49.2,-15.3,49.2,.
CN(C)CCCn1c(=O)n(CCc2ccccc2)c(=O)c2c3c(sc21)CCCCC3,38.9,2.6,0.2,-2.6,.
Cc1ccc(C(=O)N/N=C\c2ccc(-c3ccc(Cl)c(Cl)c3)o2)cn1,4.7,-29.5,42.9*,29.5,i
CCOc1cc(/C=C/c2ccc3cccc([N+](=O)[O-])c3n2)ccc1OCC(=O)N(C)C,-12.0,-83.3,-0.3,83.3*,.
Cc1cccc(NC(=O)CSc2nnc([C@H](C)NC(=O)OC(C)(C)C)o2)c1C,-1.6,-38.6,-3.4,38.6,.
Cc1ccc(C)c(-c2cc(C(=O)Nc3cccnc3)c3ccccc3n2)c1,-5.3,-28.4,-39.4,28.4,.
Cc1c(Oc2ccc(C(F)(F)F)cc2[N+](=O)[O-])ccc2c3c(c(=O)oc12)CCC3,0.9,16.8,40.1*,-16.8,i
CC(=O)Nc1cccc(N/C=C(\C=O)c2nc3ccccc3o2)c1,4.9,0.8,54.7*,-0.8,i
CCN(CC)c1ccc(/C=N/NC(=O)c2cccc(S(=O)(=O)Nc3ccccc3OC)c2)cc1,-3.5,-48.8,.,48.8,.
Cc1ncc(CO)c(/C=N/NC(=O)c2cc(Br)ccc2O)c1O,-19.5,-116.4,16.4,116.5*,.
COc1ccc(-c2cnn3c(N)c(S(=O)(=O)C(C)(C)C)cnc23)cc1,-5.6,-11.9,9.3,11.9,.
COc1ccc(NC(=O)c2[nH]c(C)c(C(C)=O)c2C)cc1Cl,4.5,-74.8,-3.5,74.8*,.
O=S1(=O)CC(N2CCN(Cc3ccccc3F)CC2)CN1Cc1cn(Cc2cccc(Cl)c2)nn1 (stereo not given),.,.,-3.9,.,.
COc1ccc(CCNC(=O)c2ccc3c(=O)n4c(nc3c2)CCC4)cc1OC,-3.2,-2.7,13.5,2.7,.
CC(C)Cn1c2nc3ccccc3nc2c2c(=O)n(CCN3CCOCC3)cnc21,-6.4,-19.5,42.3*,19.5,i
C/C(=N\NC(=O)c1ccccc1O)c1c(O)cc(C)oc1=O,18.3,-101.5,6.6,101.4*,.

# From PubChem BioAssay
